Results as given in ChEMBL document CHEMBL1156358, “Inhibition of leukocyte functions by the alkaloid isaindigotone from Isatis indigotica and some new synthetic derivatives” (J Nat Prod, 2001).
Calls of active or inactive are those of the source. The calls are words filed in the database; no cut-off is given here.

Key:
[1] = Antioxidant activity in cytochalasin B and fMLP-stimulated human neutrophils assessed as inhibition of p-nitrophenol-induced elastase activity at 10 uM
Neutrophil [2] = assay: (§1) Antioxidant activity against hypoxanthine / xanthine oxidase system-stimulated superoxide radical generation in human neutrophils; type: functional, cell-based
[3] = Antioxidant activity against 12-O-tetradecanoylphorbol-13-acetate-stimulated superoxide radical generation in human neutrophils assessed as chemiluminescence unit per 10^6 cells at 10 uM; type: functional, Neutrophil; parameters: unit not given here
In short: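 Human neutrophils (2.5×10^6 cells/mL) were loaded with luminol (40 µM) and stimulated with TPA (1 µM) for 7 min. Chemiluminescence was recorded, with compounds at 10 µM. Controls were stimulated cells given vehicle. Data are mean ± SEM.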

RAW264.7 [4] = assay: Antiinflammatory activity against LPS-stimulated mouse RAW264.7 cells assessed as PGE2 accumulation at 10 uM after 20 hrs by RIA relative to control; type: functional
In short: (§2)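 RAW 264.7 mouse macrophages (2×10^6/mL) in DMEM with 10% foetal bovine serum were stimulated with E. coli LPS (1 µg/mL) for 20 h alongside compound or vehicle (methanol, 1% v/v). Supernatant PGE2 was measured by radioimmunoassay. Single-point tests used 10 µM, reported as mean ± SEM (n = 9-12) against vehicle-treated stimulated cells. IC50 values carry 95% confidence limits.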

[5] = Cytotoxicity against human neutrophils at 10 uM by MTT assay; type: cell-based; conditions: neutrophil
RAW264.7 [6] = assay: Antiinflammatory activity against LPS-stimulated mouse RAW264.7 cells assessed as nitrite accumulation after 20 hrs by fluorimetry; type: functional, cell-based; conditions: RAW264.7, 20 h
In short: (§3)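 Mouse RAW 264.7 cells (2×10^6/mL) in DMEM plus 10% FBS were stimulated for 20 h with E. coli LPS (1 µg/mL), with compound or 1% v/v methanol vehicle. Nitrite in 10 µL supernatant was read fluorometrically after 10 min in the dark with 2,3-diaminonaphthalene (0.05 mg/mL in 0.62 M HCl). Single-point tests used 10 µM, given as mean ± SEM (n = 9-12). IC50s carry 95% confidence limits.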

RAW264.7 [7] = assay: Antiinflammatory activity against LPS-stimulated mouse RAW264.7 cells assessed as nitrite accumulation at 10 uM after 20 hrs by fluorimetry relative to control; type: functional
In short: as §3

[8] = biological target: T1, Polyunsaturated fatty acid 5-lipoxygenase (Homo sapiens) (UniProt P09917); assay: Inhibition of 5LO-mediated LTB4 production in calcium ionophore A23187-stimulated human neutrophils at 10 uM by RIA
T1 sequence (whole entry): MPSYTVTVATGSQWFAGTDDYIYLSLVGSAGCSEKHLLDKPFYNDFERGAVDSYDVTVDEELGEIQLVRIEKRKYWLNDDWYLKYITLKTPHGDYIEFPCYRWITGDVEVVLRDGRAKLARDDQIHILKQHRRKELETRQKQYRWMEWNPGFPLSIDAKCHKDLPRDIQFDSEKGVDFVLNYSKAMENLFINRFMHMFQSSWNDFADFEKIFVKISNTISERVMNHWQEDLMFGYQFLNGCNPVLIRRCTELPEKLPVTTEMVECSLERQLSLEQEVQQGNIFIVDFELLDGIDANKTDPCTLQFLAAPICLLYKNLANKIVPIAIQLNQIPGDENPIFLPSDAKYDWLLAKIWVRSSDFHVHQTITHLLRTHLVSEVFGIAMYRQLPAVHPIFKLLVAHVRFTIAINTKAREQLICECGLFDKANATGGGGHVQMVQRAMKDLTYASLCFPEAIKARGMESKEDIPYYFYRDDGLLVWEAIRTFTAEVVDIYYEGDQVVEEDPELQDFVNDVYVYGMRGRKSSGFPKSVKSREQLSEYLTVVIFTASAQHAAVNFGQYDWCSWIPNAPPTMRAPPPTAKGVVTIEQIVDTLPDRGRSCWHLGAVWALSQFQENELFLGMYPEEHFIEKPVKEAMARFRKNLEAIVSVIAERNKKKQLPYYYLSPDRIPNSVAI

RAW264.7 [9] = assay: Antiinflammatory activity against LPS-stimulated mouse RAW264.7 cells assessed as PGE2 accumulation after 20 hrs by RIA; type: functional, cell-based; conditions: RAW264.7, 20 h
In short: as §2

[10] = biological target: T2, Polyunsaturated fatty acid 5-lipoxygenase (Homo sapiens, UniProt P09917); assay: (§4) Inhibition of 5LO-mediated LTB4 production in human neutrophils by RIA
T2 sequence (P09917 whole entry): T1 sequence (whole entry)

[11] = biological target: T1, Polyunsaturated fatty acid 5-lipoxygenase (Homo sapiens); assay: as §4
[12] = as §1; type: functional, cell-based; conditions: Neutrophil
[13] = (§5) Antioxidant activity against 12-O-tetradecanoylphorbol-13-acetate-stimulated superoxide radical generation in human neutrophils; type: functional, cell-based; conditions: Neutrophil
Neutrophil [14] = assay: as §5; type: functional, cell-based

SMILES | IC50 (RAW264.7 [6]) [nM] | Activity [8] [ng/mL] | IC50 (RAW264.7 [9]) [nM] | IC50 [10] [nM] | Activity [11] | IC50 [12] [nM] | IC50 [13] [nM] | Activity [1] [nmol/mL] | Activity (Neutrophil [2]) | Activity [3] | Activity (RAW264.7 [4]) [ng/mL] | Activity [5] | Activity (RAW264.7 [7]) [ng/mL] | Activity (Neutrophil [14])
O=c1c2ccccc2nc2n1CC/C2=C\c1ccccc1 | > 10000 | 61.6 |  |  |  |  |  | 19.1 | inactive | 2960.4 | 4.8 | Non-toxic | 337.1 | 
O=c1c2ccccc2nc2n1CC/C2=C\c1ccc(C(F)(F)F)cc1 | > 10000 | 57.9 | > 10000 |  |  |  |  | 19.3 | inactive | 4101.1 | 15.6 | Non-toxic | 448 | 
CS(=O)(=O)Nc1ccc([N+](=O)[O-])cc1OC1CCCCC1 [NS-398] | > 10000 |  | 2.1 |  |  |  |  |  |  |  | 3.7 |  |  | 
O=c1c2ccccc2nc2n1CC/C2=C\c1ccc(O)cc1 | > 10000 | 55.9 | > 10000 |  |  |  |  | 16.9 | inactive | 3269.2 | 15.4 | Non-toxic | 429.8 | 
CCn1c(=O)ccc2cc(COc3cc(F)cc(C4(OC)CCOCC4)c3)ccc21 |  | 4.5 |  |  |  |  |  |  |  |  |  |  |  | 
COc1cc(/C=C2\CCn3c2nc2ccccc2c3=O)cc(OC)c1O [ISAINDIGOTONE] | > 10000 | 4.2 | > 10000 | 40 | Dose-dependent effect | 42.2 | 41.8 | 19.3 |  | 570.6 | 20.3 | Non-toxic | 459.3 | Dose-dependent effect
COc1cc(/C=C2\CCn3c2nc2ccccc2c3=O)cc(OC)c1 | > 10000 | 58.4 | > 10000 |  |  |  |  | 16.8 | inactive | 4150.7 | 14.8 | Non-toxic | 437.2 | 

More lines, main results first:

IC50 (RAW264.7 [6]) [nM] | Activity [8] [ng/mL] | IC50 (RAW264.7 [9]) [nM] | IC50 [10] [nM] | Activity [11] | IC50 [12] [nM] | IC50 [13] [nM] | SMILES | Activity [1] [nmol/mL] | Activity (Neutrophil [2]) | Activity [3] | Activity (RAW264.7 [4]) [ng/mL] | Activity [5] | Activity (RAW264.7 [7]) [ng/mL] | Activity (Neutrophil [14])
1800 | 59.8 |  |  |  |  |  | CC(=O)Oc1ccc(/C=C2\CCn3c2nc2ccccc2c3=O)cc1 | 19.2 | inactive | 2636.4 | 9.9 | Non-toxic | 151.2 | 
> 10000 | 58.9 | 80 |  |  |  |  | O=c1c2ccccc2nc2n1CC/C2=C\c1ccc(F)cc1 | 19.7 | inactive | 3221.7 | 5.7 | Non-toxic | 438 | 
4200 | 13.5 | 200 | 600 | Dose-dependent effect |  |  | COc1cc(/C=C2\CCn3c2nc2ccccc2c3=O)cc(OC)c1OC(C)=O | 18.6 | inactive | 2486.9 | 6.7 | Non-toxic | 143.4 | 
300 |  | > 10000 |  |  |  |  | CC(=N)NCc1cccc(CN)c1 [1400W] |  |  |  |  |  | 11.6 | 
